Laboratory results reported in ChEMBL document CHEMBL1212913, “Quinazolin-4-one derivatives: A novel class of noncompetitive NR2C/D subunit-selective N-methyl-D-aspartate receptor antagonists” (J Med Chem, 2010).

Assays:
[1] = biological target: Glutamate NMDA receptor; Grin1/Grin2b (Rattus norvegicus, UniProt P35439+Q00960); test: Antagonist activity at rat recombinant NR1-NR2B receptor expressed in Xenopus oocytes at holding potential of -40mV by two-electrode voltage-clamp electrophysiology; format: functional, cell-based, Oocyte
Glutamate NMDA receptor; Grin1/Grin2b, sequence (Q00960 whole entry, other chains not shown): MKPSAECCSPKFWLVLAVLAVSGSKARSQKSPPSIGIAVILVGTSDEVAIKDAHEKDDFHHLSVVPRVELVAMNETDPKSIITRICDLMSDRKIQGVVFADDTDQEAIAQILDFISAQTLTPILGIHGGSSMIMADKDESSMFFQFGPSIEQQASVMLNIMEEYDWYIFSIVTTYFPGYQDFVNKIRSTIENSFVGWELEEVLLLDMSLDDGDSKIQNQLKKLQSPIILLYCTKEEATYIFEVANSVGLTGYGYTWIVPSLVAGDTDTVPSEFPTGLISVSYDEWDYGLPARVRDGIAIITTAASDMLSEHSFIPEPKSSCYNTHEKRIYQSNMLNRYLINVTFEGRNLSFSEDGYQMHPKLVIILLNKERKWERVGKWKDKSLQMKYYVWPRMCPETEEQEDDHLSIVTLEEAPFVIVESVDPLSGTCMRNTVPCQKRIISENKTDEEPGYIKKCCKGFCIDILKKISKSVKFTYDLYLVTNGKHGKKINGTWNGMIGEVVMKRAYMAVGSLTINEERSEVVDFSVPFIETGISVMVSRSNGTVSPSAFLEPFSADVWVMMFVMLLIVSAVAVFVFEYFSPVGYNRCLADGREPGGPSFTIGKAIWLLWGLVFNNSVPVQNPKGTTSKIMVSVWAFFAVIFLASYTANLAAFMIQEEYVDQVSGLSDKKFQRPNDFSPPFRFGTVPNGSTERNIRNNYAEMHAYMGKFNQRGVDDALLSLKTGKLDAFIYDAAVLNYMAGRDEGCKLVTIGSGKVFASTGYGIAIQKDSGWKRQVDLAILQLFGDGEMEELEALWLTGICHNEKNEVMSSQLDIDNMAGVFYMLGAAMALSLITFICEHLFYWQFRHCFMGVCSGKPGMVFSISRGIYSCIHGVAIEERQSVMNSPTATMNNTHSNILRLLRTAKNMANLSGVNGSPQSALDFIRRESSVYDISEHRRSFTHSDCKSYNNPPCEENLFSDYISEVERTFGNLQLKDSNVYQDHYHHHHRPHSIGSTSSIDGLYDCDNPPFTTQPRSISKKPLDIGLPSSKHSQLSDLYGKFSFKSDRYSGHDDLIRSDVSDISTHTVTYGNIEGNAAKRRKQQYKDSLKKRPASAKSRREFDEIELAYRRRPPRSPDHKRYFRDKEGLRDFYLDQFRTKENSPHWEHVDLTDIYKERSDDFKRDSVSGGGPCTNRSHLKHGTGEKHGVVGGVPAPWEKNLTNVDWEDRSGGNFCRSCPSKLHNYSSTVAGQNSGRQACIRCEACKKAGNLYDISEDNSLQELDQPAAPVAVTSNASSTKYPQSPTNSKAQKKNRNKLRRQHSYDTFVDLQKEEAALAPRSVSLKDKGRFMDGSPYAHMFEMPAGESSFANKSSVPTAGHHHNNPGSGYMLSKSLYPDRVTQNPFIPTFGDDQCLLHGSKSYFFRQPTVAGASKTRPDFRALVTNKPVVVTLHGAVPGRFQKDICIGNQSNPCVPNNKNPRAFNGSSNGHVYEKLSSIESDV
Method in brief: (§1)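 Oocytes expressing rat NR1-1a with NR2A, NR2B, NR2C or NR2D, clamped at −40 mV in Ba2+/HEPES recording solution pH 7.4, 23°C. Current evoked by 100 μM glutamate plus 30 μM glycine. Final DMSO 0.05-0.5%, 5-7 inhibitor concentrations, ≥4 oocytes each. IC50 from Hill fit of normalized mean composite data. […] Some NR2A oocytes given BAPTA-AM or K-BAPTA.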

[2] = biological target: Glutamate NMDA receptor; Grin1/Grin2a (Rattus norvegicus, UniProt P35439+Q00959); test: Antagonist activity at rat recombinant NR1-NR2A receptor expressed in Xenopus oocytes at holding potential of -40mV by two-electrode voltage-clamp electrophysiology; format: functional, cell-based, Oocyte; method in brief: as §1
Glutamate NMDA receptor; Grin1/Grin2a, sequence (Q00959 whole entry, other chains not shown): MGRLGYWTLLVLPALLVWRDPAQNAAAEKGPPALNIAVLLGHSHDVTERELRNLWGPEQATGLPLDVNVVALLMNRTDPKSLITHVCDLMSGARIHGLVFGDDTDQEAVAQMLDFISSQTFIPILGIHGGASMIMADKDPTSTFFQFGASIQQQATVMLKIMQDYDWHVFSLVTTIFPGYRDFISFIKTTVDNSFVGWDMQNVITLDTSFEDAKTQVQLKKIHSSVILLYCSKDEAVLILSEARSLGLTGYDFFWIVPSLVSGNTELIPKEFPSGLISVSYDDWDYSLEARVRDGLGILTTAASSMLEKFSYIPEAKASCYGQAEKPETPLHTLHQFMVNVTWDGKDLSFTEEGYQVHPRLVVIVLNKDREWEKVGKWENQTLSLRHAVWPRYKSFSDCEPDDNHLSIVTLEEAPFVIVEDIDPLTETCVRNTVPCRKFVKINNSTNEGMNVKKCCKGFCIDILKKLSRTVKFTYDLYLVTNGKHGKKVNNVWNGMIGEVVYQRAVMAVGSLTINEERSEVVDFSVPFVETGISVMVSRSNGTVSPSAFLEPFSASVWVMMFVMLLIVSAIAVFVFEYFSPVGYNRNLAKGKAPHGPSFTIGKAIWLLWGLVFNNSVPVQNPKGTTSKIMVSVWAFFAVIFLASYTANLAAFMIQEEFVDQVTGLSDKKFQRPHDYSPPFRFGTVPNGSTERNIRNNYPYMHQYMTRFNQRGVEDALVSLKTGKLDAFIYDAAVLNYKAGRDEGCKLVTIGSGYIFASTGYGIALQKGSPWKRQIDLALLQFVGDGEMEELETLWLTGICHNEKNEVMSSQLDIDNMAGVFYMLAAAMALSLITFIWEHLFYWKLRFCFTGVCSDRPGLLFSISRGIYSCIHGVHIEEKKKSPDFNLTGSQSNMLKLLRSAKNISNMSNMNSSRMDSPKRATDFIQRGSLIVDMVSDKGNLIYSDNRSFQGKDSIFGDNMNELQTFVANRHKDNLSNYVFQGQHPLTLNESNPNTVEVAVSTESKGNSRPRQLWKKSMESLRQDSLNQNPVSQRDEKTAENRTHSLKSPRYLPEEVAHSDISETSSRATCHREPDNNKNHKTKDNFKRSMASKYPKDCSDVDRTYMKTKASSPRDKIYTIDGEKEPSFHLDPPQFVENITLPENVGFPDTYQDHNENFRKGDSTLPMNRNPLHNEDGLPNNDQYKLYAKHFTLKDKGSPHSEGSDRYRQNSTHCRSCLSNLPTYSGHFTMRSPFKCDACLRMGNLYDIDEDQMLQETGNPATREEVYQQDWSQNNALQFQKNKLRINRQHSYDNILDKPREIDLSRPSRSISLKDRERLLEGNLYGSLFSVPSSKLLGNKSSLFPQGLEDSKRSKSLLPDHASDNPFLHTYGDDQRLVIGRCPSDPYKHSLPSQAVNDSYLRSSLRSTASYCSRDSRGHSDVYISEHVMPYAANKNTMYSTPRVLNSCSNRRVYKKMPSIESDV

[3] = biological target: Glutamate NMDA receptor; Grin1/Grin2c (Rattus norvegicus, UniProt P35439+Q00961); test: Antagonist activity at rat recombinant NR1-NR2C receptor expressed in Xenopus oocytes at holding potential of -40mV by two-electrode voltage-clamp electrophysiology; format: functional, cell-based, Oocyte; method in brief: as §1
Glutamate NMDA receptor; Grin1/Grin2c, sequence (Q00961 whole entry, other chains not shown): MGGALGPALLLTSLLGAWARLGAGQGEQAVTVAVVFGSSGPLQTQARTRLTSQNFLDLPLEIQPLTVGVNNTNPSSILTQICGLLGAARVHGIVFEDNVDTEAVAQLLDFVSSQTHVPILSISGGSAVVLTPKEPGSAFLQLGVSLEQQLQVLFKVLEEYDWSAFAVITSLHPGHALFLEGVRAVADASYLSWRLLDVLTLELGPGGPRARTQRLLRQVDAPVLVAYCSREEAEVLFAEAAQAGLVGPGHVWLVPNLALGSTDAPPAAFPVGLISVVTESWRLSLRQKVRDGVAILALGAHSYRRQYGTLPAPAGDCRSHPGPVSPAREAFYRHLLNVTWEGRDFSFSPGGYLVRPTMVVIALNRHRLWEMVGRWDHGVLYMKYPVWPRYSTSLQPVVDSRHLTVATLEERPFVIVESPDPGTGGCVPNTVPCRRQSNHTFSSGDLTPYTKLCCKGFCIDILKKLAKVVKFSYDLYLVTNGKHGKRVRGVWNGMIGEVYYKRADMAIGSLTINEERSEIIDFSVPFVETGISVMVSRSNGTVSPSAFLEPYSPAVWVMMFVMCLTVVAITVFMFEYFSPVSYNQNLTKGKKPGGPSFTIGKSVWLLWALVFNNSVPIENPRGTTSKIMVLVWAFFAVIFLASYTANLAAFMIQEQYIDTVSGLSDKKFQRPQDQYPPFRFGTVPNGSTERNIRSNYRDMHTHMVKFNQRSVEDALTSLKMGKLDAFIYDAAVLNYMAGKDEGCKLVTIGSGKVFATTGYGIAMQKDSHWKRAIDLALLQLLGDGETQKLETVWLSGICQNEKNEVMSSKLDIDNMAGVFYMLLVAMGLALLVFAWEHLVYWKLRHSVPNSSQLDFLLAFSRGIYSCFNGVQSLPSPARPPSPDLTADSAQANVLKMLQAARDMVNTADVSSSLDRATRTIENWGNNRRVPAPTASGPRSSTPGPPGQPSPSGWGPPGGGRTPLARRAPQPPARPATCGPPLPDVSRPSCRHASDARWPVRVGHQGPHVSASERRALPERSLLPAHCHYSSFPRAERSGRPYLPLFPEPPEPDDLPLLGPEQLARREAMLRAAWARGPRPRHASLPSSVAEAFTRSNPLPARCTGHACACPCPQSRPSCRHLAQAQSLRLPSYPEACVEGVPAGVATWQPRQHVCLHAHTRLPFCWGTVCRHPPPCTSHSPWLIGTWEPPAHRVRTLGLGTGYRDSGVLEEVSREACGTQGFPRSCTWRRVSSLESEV

[4] = biological target: Ionotropic glutamate receptor NMDA 1/2D (Rattus norvegicus, UniProt P35439+Q62645); test: Antagonist activity at rat recombinant NR1-NR2D receptor expressed in Xenopus oocytes at holding potential of -40mV by two-electrode voltage-clamp electrophysiology; format: functional, cell-based, Oocyte
Method in brief: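 Oocytes expressing rat NR1-1a with NR2A, NR2B, NR2C or NR2D, clamped at −40 mV in Ba2+/HEPES recording solution pH 7.4, 23°C. Current evoked by 100 μM glutamate plus 30 μM glycine. Final DMSO 0.05-0.5%, 5-7 inhibitor concentrations, ≥4 oocytes each. IC50 from Hill fit of normalized mean composite data. Some NR2A oocytes given BAPTA-AM or K-BAPTA.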

Glutamate receptor 1 = Glutamate receptor 1 (Rattus norvegicus, UniProt P19490); test: Antagonist activity at rat recombinant GLuR1 expressed in Xenopus oocytes assessed as inhibition of glutamate-induced current by two-electrode voltage-clamp electrophysiology; format: functional, cell-based, Oocyte
Glutamate receptor 1, sequence (P19490 whole entry, the tested form may be a part): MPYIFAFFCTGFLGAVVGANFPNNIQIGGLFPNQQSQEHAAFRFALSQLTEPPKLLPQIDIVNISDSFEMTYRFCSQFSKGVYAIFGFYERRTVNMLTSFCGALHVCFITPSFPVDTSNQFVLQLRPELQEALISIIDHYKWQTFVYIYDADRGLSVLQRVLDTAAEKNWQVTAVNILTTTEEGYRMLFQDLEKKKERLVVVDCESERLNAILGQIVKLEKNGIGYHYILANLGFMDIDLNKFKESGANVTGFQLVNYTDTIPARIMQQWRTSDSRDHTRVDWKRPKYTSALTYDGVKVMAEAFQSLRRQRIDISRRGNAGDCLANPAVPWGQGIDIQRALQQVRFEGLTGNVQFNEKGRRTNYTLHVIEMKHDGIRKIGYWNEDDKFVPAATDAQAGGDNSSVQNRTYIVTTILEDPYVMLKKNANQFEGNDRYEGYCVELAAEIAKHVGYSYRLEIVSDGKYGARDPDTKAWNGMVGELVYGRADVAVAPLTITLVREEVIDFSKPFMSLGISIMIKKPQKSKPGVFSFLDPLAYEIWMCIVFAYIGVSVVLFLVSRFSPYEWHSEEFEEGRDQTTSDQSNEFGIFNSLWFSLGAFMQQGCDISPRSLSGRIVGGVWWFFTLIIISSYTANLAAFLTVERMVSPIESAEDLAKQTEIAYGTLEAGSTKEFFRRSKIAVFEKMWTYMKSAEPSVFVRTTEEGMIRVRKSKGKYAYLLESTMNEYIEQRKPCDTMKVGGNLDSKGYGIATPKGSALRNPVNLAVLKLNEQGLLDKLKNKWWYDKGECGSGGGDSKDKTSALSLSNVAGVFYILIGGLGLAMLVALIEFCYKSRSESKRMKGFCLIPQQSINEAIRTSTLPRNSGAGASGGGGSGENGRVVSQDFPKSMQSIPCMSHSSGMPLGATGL
Method in brief: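 Two-electrode voltage clamp at −40 mV on Xenopus oocytes expressing rat GluR1, perfused with 90 NaCl, 1.0 KCl, 0.5 BaCl2, 0.005 EDTA, 10 HEPES (mM), pH 7.4, 23°C; activated by 100 μM glutamate. From 20 mM DMSO stocks, 5-7 concentrations, ≥4 oocytes each. Hill fit to mean composite curves normalized to control, minimum usually fixed at 0. Response >75% at 100 μM reported as >300 μM.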

Rattus norvegicus [5] = species on record: Rattus norvegicus; test: Selectivity ratio of IC50 for rat recombinant NR1-NR2A receptor to IC50 for rat recombinant NR1-NR2D receptor
Method in brief: (§2)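 Ratio of fitted IC50 values, either NR2A/NR2D or GluR1/NR2D, from two-electrode voltage-clamp Hill fits in oocytes. Where noted, calculated from IC50 values rounded to the nearest μM.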

Rattus norvegicus [6] = species on record: Rattus norvegicus; test: Selectivity ratio of IC50 for rat recombinant GLuR1 to IC50 for rat recombinant NR1-NR2D receptor; method in brief: as §2

| IC50 ([1]; read-out: IC50) [µM] | IC50 ([2]; read-out: IC50) [µM] | IC50 [4] [µM] | IC50 (Glutamate receptor 1) [µM] | Ratio IC50 (Rattus norvegicus [5]) | SMILES | IC50 [3] [µM] | IC50 ([1]; oocyte) | IC50 ([2]; oocyte) | Ratio IC50 (Rattus norvegicus [6]) |
| --- | --- | --- | --- | --- | --- | --- | --- | --- | --- |
| 279 | > 300 | 8 | > 300 | – | O=C(O)c1cccc(-n2c(/C=C/c3ccc([N+](=O)[O-])cc3)nc3ccc(I)cc3c2=O)c1 | 9 | – | – | – |
| 206 | 197 | 7 | > 300 | 28 | COc1ccc2nc(/C=C/c3ccc([N+](=O)[O-])cc3)n(-c3ccc(C(=O)O)cc3)c(=O)c2c1 | 13 | – | – | – |
| 138 | 41 | 17 | > 300 | 2 | Cc1ccc(/C=C/c2nc3ccccc3c(=O)n2-c2ccc(C(=O)O)cc2)cc1 | – | – | – | – |
| > 300 | – | 28 | > 300 | – | O=C(O)c1ccc(-n2c(/C=C/c3ccccc3C(F)(F)F)nc3ccccc3c2=O)cc1 | – | – | – | – |
| > 300 | > 300 | 1 | > 300 | > 150 | O=C(O)c1ccc(-n2c(/C=C/c3ccc([N+](=O)[O-])cc3)nc3ccc(I)cc3c2=O)cc1 | 2 | – | – | – |
| 78 | > 300 | 282 | > 300 | – | Cc1ccc2nc(CCc3ccccc3)n(-c3ccc(C(=O)O)cc3)c(=O)c2c1 | 184 | – | – | – |
| 55 | 61 | 15 | 233 | 4 | O=C(O)c1ccc(-n2c(/C=C/c3ccc(C(F)(F)F)cc3)nc3ccccc3c2=O)cc1 | – | – | – | 16 |
| 110 | > 300 | 14 | > 300 | – | O=C(O)c1ccc(-n2c(/C=C/c3cccc([N+](=O)[O-])c3)nc3cccc(Cl)c3c2=O)cc1 | 22 | – | – | – |
| 30 | 52 | 17 | 24 | 3 | O=C(O)c1ccc(-n2c(/C=C/c3cccc(O)c3)nc3ccccc3c2=O)cc1 | – | – | – | 1 |
| – | – | – | – | 16 | O=C(O)c1ccc(-n2c(/C=C/c3cccc([N+](=O)[O-])c3)nc3ccc(Cl)cc3c2=O)cc1 | – | – | – | 7 |
| 34 | 21 | 18 | > 300 | 1 | Cc1cccc(/C=C/c2nc3ccccc3c(=O)n2-c2ccc(C(=O)O)cc2)c1 | – | – | – | – |
| 51 | 88 | 16 | 38 | 6 | COc1ccccc1/C=C/c1nc2ccccc2c(=O)n1-c1ccc(C(=O)O)cc1 | – | – | – | 2 |
| 93 | 86 | 81 | 62 | 1 | Cc1ccccc1/C=C/c1nc2ccccc2c(=O)n1-c1ccc(C(=O)O)cc1 | – | – | – | 1 |
| 26 | 13 | 12 | 22 | 1 | O=C(O)c1ccc(-n2c(/C=C/c3cccc(C(F)(F)F)c3)nc3ccccc3c2=O)cc1 | – | – | – | 2 |
| 98 | 100 | 31 | 250 | 3 | COc1ccc(/C=C/c2nc3ccccc3c(=O)n2-c2ccc(C(=O)O)cc2)cc1 | – | – | – | 8 |
| 35 | 38 | 36 | 110 | 1 | O=C(O)c1ccc(-n2c(/C=C/c3ccc(O)cc3)nc3ccccc3c2=O)cc1 | – | – | – | 3 |
| 162 | 112 | 36 | > 300 | 3 | O=C(O)c1ccc(-n2c(/C=C/c3cccc([N+](=O)[O-])c3)nc3cc4c(cc3c2=O)OCO4)cc1 | 40 | – | – | – |
| 144 | > 300 | 30 | > 300 | – | C=CCOc1ccc(/C=C/c2nc3ccccc3c(=O)n2-c2ccc(C(=O)O)cc2)cc1 | 111 | – | – | – |
| 85 | 84 | 33 | 25 | 3 | O=C(O)c1ccc(-n2c(/C=C/c3ccccc3)nc3ccccc3c2=O)cc1 | – | – | – | 1 |
| 238 | 238 | 16 | > 300 | 15 | COc1ccc2nc(/C=C/c3ccc([N+](=O)[O-])cc3)n(-c3cccc(C(=O)O)c3)c(=O)c2c1 | 21 | – | – | – |
| > 300 | > 300 | 6 | > 300 | – | O=C(O)c1ccc(-n2c(/C=C/c3ccc([N+](=O)[O-])cc3)nc3c(Cl)cc(Cl)cc3c2=O)cc1 | 9 | – | – | – |
| 106 | 94 | 34 | > 300 | 3 | N#Cc1ccc(/C=C/c2nc3ccccc3c(=O)n2-c2ccc(C(=O)O)cc2)cc1 | 28 | – | – | – |
| 31 | 21 | 6 | > 300 | 4 | O=C(O)c1ccc(-n2c(/C=C/c3ccc4ccccc4c3)nc3ccccc3c2=O)cc1 | 14 | – | – | – |
| 262 | > 300 | 16 | > 300 | – | O=C(O)c1ccc(-n2c(/C=C/c3ccc4c(c3)OCCO4)nc3ccccc3c2=O)cc1 | 26 | – | – | – |

| SMILES | IC50 ([1]; read-out: IC50) [µM] | IC50 ([2]; read-out: IC50) [µM] | IC50 [4] [µM] | IC50 (Glutamate receptor 1) [µM] | Ratio IC50 (Rattus norvegicus [5]) | IC50 [3] [µM] | IC50 ([1]; oocyte) | IC50 ([2]; oocyte) | Ratio IC50 (Rattus norvegicus [6]) |
| --- | --- | --- | --- | --- | --- | --- | --- | --- | --- |
| O=C(O)c1ccc(-n2c(/C=C/c3cccc([N+](=O)[O-])c3)nc3ccc([N+](=O)[O-])cc3c2=O)cc1 | – | – | 90 | > 300 | – | 204 | Not Active | Not Active | – |
| O=c1c2ccccc2nc(/C=C/c2cccc([N+](=O)[O-])c2)n1-c1ccccc1 | > 300 | > 300 | > 300 | > 300 | – | > 300 | – | – | 1 |
| O=C(O)c1ccc(/C=C/c2nc3ccccc3c(=O)n2-c2ccc(C(=O)O)cc2)cc1 | > 300 | > 300 | > 300 | > 300 | – | > 300 | – | – | 1 |
| COc1ccc2nc(/C=C/c3cccc(C(=O)O)c3)n(-c3ccc(C(=O)O)cc3)c(=O)c2c1 | > 300 | > 300 | 131 | > 300 | – | > 300 | – | – | – |
| COc1ccc2nc(/C=C/c3cccc([N+](=O)[O-])c3)n(-c3ccc(C(N)=O)cc3)c(=O)c2c1 | 82 | > 300 | > 300 | > 300 | – | 58 | – | – | 1 |
| COc1ccc(-n2c(/C=C/c3cccnc3)nc3ccc(I)cc3c2=O)cc1 | > 300 | > 300 | > 300 | > 300 | – | > 300 | – | – | 1 |
| O=C(O)COc1ccc(/C=C/c2nc3ccccc3c(=O)n2-c2ccc(C(=O)O)cc2)cc1 | > 300 | > 300 | > 300 | > 300 | – | > 300 | – | – | 1 |
| Cc1ccc(-n2c(/C=C/c3cccnc3)nc3ccc(I)cc3c2=O)cc1 | > 300 | > 300 | > 300 | > 300 | – | > 300 | – | – | 1 |
| Cc1nc2ccc(I)cc2c(=O)n1-c1ccc(C(=O)O)cc1 | > 300 | > 300 | > 300 | > 300 | – | > 300 | – | – | 1 |
| COc1ccc2nc(/C=C/c3cccc([N+](=O)[O-])c3)n(-c3ccc(C#N)cc3)c(=O)c2c1 | > 300 | > 300 | > 300 | > 300 | – | > 300 | – | – | 1 |
| Cc1cccc(-n2c(/C=C/c3cccnc3)nc3ccc(I)cc3c2=O)c1 | > 300 | > 300 | > 300 | > 300 | – | 241 | – | – | 1 |
| O=c1c2cc(I)ccc2nc(/C=C/c2cccnc2)n1-c1cccc([N+](=O)[O-])c1 | > 300 | > 300 | > 300 | > 300 | – | > 300 | – | – | 1 |
